Assay results from ChEMBL document CHEMBL4190192, “Interaction of 7-Alkoxycoumarins with the Aryl Hydrocarbon Receptor” (J Nat Prod, 2017).

Legend:
Type in all cases: cell-based
[1] = target: T1, Aryl hydrocarbon receptor (Homo sapiens, UniProt P35869); test: Antagonist activity at AhR (unknown origin) expressed in mouse H1L1.1c2 cells assessed as inhibition of FICZ-induced AhR activation at 1 to 100 uM after 8 to 10 hrs by luciferase reporter gene assay
T1 sequence (P35869 whole entry): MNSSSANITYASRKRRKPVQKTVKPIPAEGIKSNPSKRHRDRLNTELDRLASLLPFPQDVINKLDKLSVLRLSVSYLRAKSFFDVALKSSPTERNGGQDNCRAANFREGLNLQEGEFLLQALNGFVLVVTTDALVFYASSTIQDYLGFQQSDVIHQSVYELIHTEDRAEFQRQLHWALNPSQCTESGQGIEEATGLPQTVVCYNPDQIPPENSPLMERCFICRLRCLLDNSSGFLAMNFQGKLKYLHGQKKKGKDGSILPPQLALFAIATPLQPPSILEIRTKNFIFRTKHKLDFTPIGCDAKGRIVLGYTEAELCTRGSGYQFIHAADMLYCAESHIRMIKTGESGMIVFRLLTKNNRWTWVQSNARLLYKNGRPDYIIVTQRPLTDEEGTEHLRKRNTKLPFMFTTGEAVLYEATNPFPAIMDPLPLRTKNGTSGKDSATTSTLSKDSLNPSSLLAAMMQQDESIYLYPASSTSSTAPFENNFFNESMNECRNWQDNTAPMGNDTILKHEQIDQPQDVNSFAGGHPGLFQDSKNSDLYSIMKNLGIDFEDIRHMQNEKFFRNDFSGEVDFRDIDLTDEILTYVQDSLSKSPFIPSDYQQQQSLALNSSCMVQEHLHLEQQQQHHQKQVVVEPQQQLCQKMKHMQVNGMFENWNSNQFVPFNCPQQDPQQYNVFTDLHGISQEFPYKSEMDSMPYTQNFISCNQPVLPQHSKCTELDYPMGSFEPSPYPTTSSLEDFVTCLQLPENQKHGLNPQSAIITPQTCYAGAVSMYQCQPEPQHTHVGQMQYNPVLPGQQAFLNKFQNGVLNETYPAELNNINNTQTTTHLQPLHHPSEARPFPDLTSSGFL

[2] = target: T1, Aryl hydrocarbon receptor; test: Agonist activity at AhR (unknown origin) expressed in mouse H1L1.1c2 cells at 100 uM after 8 to 10 hrs by luciferase reporter gene assay
[3] = target: T1, Aryl hydrocarbon receptor; test: Agonist activity at AhR (unknown origin) expressed in mouse H1L1.1c2 cells at 1 to 100 uM after 8 to 10 hrs by luciferase reporter gene assay
Summary of the method: (§1)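 AhR luciferase reporter cells were grown and treated with compounds at three concentrations (1, 10 and 100 μM). The reference ligand FICZ was run at 1 μM. The read-out was luciferase activity. Data are given as mean ± SD, with significance at P < 0.05, < 0.01 and < 0.001.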

[4] = target: T1, Aryl hydrocarbon receptor; test: Agonist activity at AhR (unknown origin) expressed in mouse H1L1.1c2 cells after 8 to 10 hrs by luciferase reporter gene assay; summary of the method: as §1

| Compound | inhibition (INH) [1] | Activity [2] | Activity [3] | Activity [4] |
| --- | --- | --- | --- | --- |
| CCC#CCOc1ccc2ccc(=O)oc2c1 [7-(2-PENTYNYLOXY)COUMARIN] | Not Active | Active | – | – |
| C=CCOc1ccc2ccc(=O)oc2c1 [7-ALLYLOXYCOUMARIN] | Not Active | – | Not Active | – |
| CC(C)CCOc1ccc2ccc(=O)oc2c1 | Not Active | – | Not Active | – |
| COc1ccc2ccc(=O)oc2c1 [HERNIARIN] | Not Active | – | Not Active | – |
| COc1cc(/C=C/C(=O)O)ccc1OCC=C(C)C [BOROPINIC ACID] | Not Active | – | – | Dose-dependent effect |
| COc1cc(/C=C/C(=O)O)ccc1OC/C=C(\C)CCC=C(C)C | Not Active | – | Not Active | – |
| O=c1ccc2ccc(O)cc2o1 [UMBELLIFERONE] | Not Active | – | Not Active | – |
| CC(C)(C)COc1ccc2ccc(=O)oc2c1 | Not Active | Active | – | – |
| C/C=C/COc1ccc2ccc(=O)oc2c1 [(E)-7-(2-BUTENYLOXY)COUMARIN] | Not Active | Active | – | – |
| CC(C)=CCC/C(C)=C/COc1ccc2ccc(=O)oc2c1 | Not Active | – | Not Active | – |
| CCOc1ccc2ccc(=O)oc2c1 [ETHOXYCOUMARIN] | Not Active | – | Not Active | – |
| CC(C)=CCOc1ccc2ccc(=O)oc2c1 [7-PRENYLOXYCOUMARIN] | Not Active | – | – | Dose-dependent effect |
| CCCOc1ccc2ccc(=O)oc2c1 [7-PROPOXYCOUMARIN] | Active | – | Not Active | – |
